How the values were obtained:
cGMP in the PFC of mice = assay: Determination of cGMP in mouse prefrontal cortex; format: in vivo; conditions: 30 min after p.o. administration, highest dose tested, P < 0.05
In short: (§1)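 Adult male CD-1 mice, n = 8/group, dosed p.o. with vehicle (0.5% Natrosol, 0.01% Tween-80) or test compound. Killed by focused microwave brain irradiation 30 min later. PFC homogenized and centrifuged in 0.5 N HCl; supernatant assayed by ELISA. Detection limits: cGMP 0.02, cAMP 0.03 pmol·mg−1 tissue. One-way ANOVA, Dunnett's.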

cAMP in the PFC of mice = assay: Determination of cAMP in mouse prefrontal cortex; format: in vivo; conditions: 30 min after p.o. administration, highest dose tested, P < 0.05
In short: as §1

male CD‐1 mice = assay: T‐maze continuous alternation task, MK‐801‐induced memory impairment; format: in vivo, mouse; conditions: for time spent in the T‐maze vs. MK‐801/vehicle‐treated group: P > 0.05
In short: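 Male CD-1 mice (about 28 g) on a reversed light cycle, tested in the dark phase in an enclosed, elevated T-maze under dim light (10 lux). MK-801 s.c. 30 min pre-test; test compound (0.1–75 mg·kg−1 p.o., Natrosol/Tween vehicle) given just after it. 14 trials in 14 min; mice completing <50% excluded. Reversal scaled: saline/vehicle 100%, MK-801/vehicle 0%. Kruskal–Wallis, Dunn's.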

[1] = test system: synaptic transmission in acute slices of the rat PFC; assay: Extracellular field potential; format: cell-based
In short: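 PFC slices from male Sprague Dawley rats aged 5–6 weeks, cut in ice-cold ACSF (pH 7.4, 95% O2/5% CO2). Layer V fEPSPs (prelimbic/infralimbic) evoked by 100 μs pulses every 30 s to layers II–III. Drugs from DMSO, 0.05% final, applied 30–60 min after 30 min baseline. Amplitude as % of last 10 min baseline; 3–14 slices/group; paired t-test.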

male Lister‐hooded rats = assay: 5‐choice serial reaction time task; format: in vivo, rat
In short: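 Food-restricted rats held at about 85% of free-feeding weight. Trained to criterion: ≥50 correct trials, ≥70% accuracy, ≤20% omissions (SD 0.7 s, ITI 5 s, LH 5 s). Ten challenge sessions with SD cut from 700 to 500 ms. Upper and lower 15% by mean accuracy taken as high/low performers, n = 9. Test compound in saline given i.p. 10 min pre-test. Repeated-measures ANOVA, Dunnett's.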

[2] = high‐performing rats, 3 mg·kg^−1, mean ± SEM
[3] = high‐performing rats, 6 mg·kg^−1, mean ± SEM
[4] = low‐performing rats, 3 mg·kg^−1, mean ± SEM
[5] = low‐performing rats, 6 mg·kg^−1, mean ± SEM

`CN1C(=O)c2c(nn(Cc3ccc(-c4cccc(F)n4)cc3)c2Nc2ccccc2)N2C1=N[C@@H]1CCC[C@@H]12` [ITI‐214] was tested, and the “PFC cGMP vs. vehicle” value (cGMP in the PFC of mice) was “significant increase”, the “PFC cAMP vs. vehicle” value (cAMP in the PFC of mice) was “significant increase” and the “change in alternation of MK‐801‐treated mice” value (from here on “change in alternation”) (male CD‐1 mice; ITI‐214 0.1 mg·kg^−1 p.o., MK‐801 0.1 mg·kg^−1 s.c.) was 0%. The “change in alternation” value (male CD‐1 mice; ITI‐214 1 mg·kg^−1 p.o., MK‐801 0.1 mg·kg^−1 s.c.) was 13%, the “effect on alternation performance of MK‐801‐treated mice” value (male CD‐1 mice; ITI‐214 1 mg·kg^−1 p.o., P < 0.05 vs. MK‐801) was “statistically significant” and the “change in alternation” value (male CD‐1 mice; ITI‐214 3 mg·kg^−1 p.o., MK‐801 0.1 mg·kg^−1 s.c.) was 12%. For the same compound, the “effect on alternation performance of MK‐801‐treated mice” value (male CD‐1 mice; ITI‐214 3 mg·kg^−1 p.o., P = 0.059 vs. MK‐801) was “trend towards a significant effect”, the “change in alternation” value (male CD‐1 mice; ITI‐214 10 mg·kg^−1 p.o., MK‐801 0.1 mg·kg^−1 s.c.) was 10% and the “change in alternation” value (male CD‐1 mice; ITI‐214 30 mg·kg^−1 p.o., MK‐801 0.1 mg·kg^−1 s.c.) was 7%. For the same compound, the “change in alternation” value (male CD‐1 mice; ITI‐214 75 mg·kg^−1 p.o., MK‐801 0.1 mg·kg^−1 s.c.) was 2%, the “recovery in cognitive performance” value (male CD‐1 mice; mice, ITI‐214 0.1 mg·kg^−1 p.o., MK‐801 0.1 mg·kg^−1 s.c.) was 1% and the “recovery in cognitive performance” value (male CD‐1 mice; mice, ITI‐214 1 mg·kg^−1 p.o., MK‐801 0.1 mg·kg^−1 s.c.) was 57%. The “recovery in cognitive performance” value (male CD‐1 mice; mice, ITI‐214 3 mg·kg^−1 p.o., MK‐801 0.1 mg·kg^−1 s.c.) was 51%, the “recovery in cognitive performance” value (male CD‐1 mice; mice, ITI‐214 10 mg·kg^−1 p.o., MK‐801 0.1 mg·kg^−1 s.c.) was 45% and the “recovery in cognitive performance” value (male CD‐1 mice; mice, ITI‐214 30 mg·kg^−1 p.o., MK‐801 0.1 mg·kg^−1 s.c.) was 32%. For the same compound, the “recovery in cognitive performance” value (male CD‐1 mice; mice, ITI‐214 75 mg·kg^−1 p.o., MK‐801 0.1 mg·kg^−1 s.c.) was 11%, the “time spent in the T‐maze vs. MK‐801/vehicle‐treated group” value (male CD‐1 mice; mice, ITI‐214 0.1–75 mg·kg^−1 p.o.) was “did not change” and the “maximal effect, recovery in the cognitive function” value (male CD‐1 mice; mice, ITI‐214 p.o., MK‐801 0.1 mg·kg^−1) was “approximately 57%”. For the same compound, the “effect on fEPSP amplitude, compound alone” value ([1]; ITI‐214 per se) was “did not show any effects per se” and the “effect on forskolin‐induced fEPSP amplitude with activated PDE1” value ([1]; forskolin + thapsigargin + ITI‐214) was “rescued the reduced fEPSPs amplitudes”.
In the case of `C[C@]12N[C@H](Cc3ccccc31)c1ccccc12` [MK‐801], the “overall time spent to complete the T‐maze task vs. control group” value (male CD‐1 mice; mice, MK‐801 0.075 mg·kg^−1 s.c., Figure S1a (SKF38393 study)) is reported as “reduced”, the “spontaneous alternation vs. vehicle‐injected mice” value (male CD‐1 mice; mice, MK‐801 0.075 mg·kg^−1 s.c., P < 0.05) is reported as “significant reduction” and the “overall time spent to complete the T‐maze task vs. control group” value (male CD‐1 mice; mice, MK‐801 0.1 mg·kg^−1 s.c., Figure S1b (ITI‐214 study)) is reported as “reduced”. The “reduction of spontaneous alternation vs. vehicle‐injected mice” value (male CD‐1 mice; mice, MK‐801 0.1 mg·kg^−1 s.c., P < 0.05) was about 23%.
With `Oc1cc2c(cc1O)C(c1ccccc1)CNCC2` (stereo not drawn) [SKF38393] the “recovery in the cognitive performance” value (male CD‐1 mice; mice, SKF38393 4 mg·kg^−1 s.c., MK‐801 0.075 mg·kg^−1 s.c.) was 67%, the “recovery in the cognitive performance” value (male CD‐1 mice; mice, SKF38393 8 mg·kg^−1 s.c., MK‐801 0.075 mg·kg^−1 s.c.) was 43% and the “effect on MK‐801‐induced deficits in spontaneous alternation” value (male CD‐1 mice; mice, SKF38393 8 mg·kg^−1 s.c., P > 0.05 vs. MK‐801 and vehicle) was “ineffective”. The “time spent in the T‐maze vs. MK‐801/vehicle‐treated group” value (male CD‐1 mice; mice, SKF38393 2, 4, 8 mg·kg^−1 s.c.) was “did not change”, the “effect on MK‐801‐induced deficits in spontaneous alternation” value (male CD‐1 mice; mice, SKF38393 2 and 4 mg·kg^−1 s.c., P < 0.05 vs. MK‐801) was “improved” and the “maximal effect, recovery in the cognitive function” value (male CD‐1 mice; mice, SKF38393 s.c., MK‐801 0.075 mg·kg^−1) was “approximately 67%”. For the same compound, the “effect on synaptic transmission (fEPSP amplitude)” value ([1]; SKF38393) was “increased synaptic transmission”, the Correct latency (male Lister‐hooded rats; [2]) was 0.79 ± 0.02 s and the Omissions (male Lister‐hooded rats; [2]) was 11.24 ± 2.64 n. It also gave a Perseverative responses (male Lister‐hooded rats; [2]) of 0.94 ± 0.26 n, a Premature responses (male Lister‐hooded rats; [2]) of 3.17 ± 0.72% and a Reward latency (male Lister‐hooded rats; [2]) of 1.24 ± 0.06 s. The Correct latency (male Lister‐hooded rats; [3]) was 0.83 ± 0.03 s, the Omissions (male Lister‐hooded rats; [3]) was 21.65 ± 2.98 n and the Perseverative responses (male Lister‐hooded rats; [3]) was 1.06 ± 0.27 n. The Premature responses (male Lister‐hooded rats; [3]) was 1.97 ± 0.69 %, the Reward latency (male Lister‐hooded rats; [3]) was 1.27 ± 0.06 s and the enhancement of accuracy (male Lister‐hooded rats; high‐performing rats, SKF38393 3 or 6 mg·kg^−1 i.p., P > 0.05) was “but not high‐performing rats”. It also gave a Correct latency (male Lister‐hooded rats; [4]) of 0.77 ± 0.02 s, an Omissions (male Lister‐hooded rats; [4]) of 10.61 ± 1.70 n and a Perseverative responses (male Lister‐hooded rats; [4]) of 0.83 ± 0.26 n. The Premature responses (male Lister‐hooded rats; [4]) was 3.06 ± 0.27 %, the Reward latency (male Lister‐hooded rats; [4]) was 1.21 ± 0.04 s and the Correct latency (male Lister‐hooded rats; [5]) was 0.85 ± 0.03 s. The Omissions (male Lister‐hooded rats; [5]) was 17.74 ± 2.58 n, the Perseverative responses (male Lister‐hooded rats; [5]) was 0.67 ± 0.20 n and the Premature responses (male Lister‐hooded rats; [5]) was 2.15 ± 0.49 %. For the same compound, the Reward latency (male Lister‐hooded rats; [5]) was 1.31 ± 0.06 s.
`C=C[C@@]1(C)CC(=O)[C@]2(O)[C@@]3(C)[C@@H](O)CCC(C)(C)[C@@H]3[C@H](O)[C@H](OC(C)=O)[C@@]2(C)O1` [forskolin] was tested, and the “effect on fEPSPs” value ([1]; forskolin 0.1, 1, 10 μM) was “increased fEPSPs concentration‐dependently”.
With `C/C=C(/C)C(=O)O[C@H]1C(C)=C2[C@H]([C@@H]1OC(=O)CCCCCCC)[C@@](C)(OC(C)=O)C[C@H](OC(=O)CCC)[C@@]1(O)[C@H]2OC(=O)[C@@]1(C)O` [thapsigargin] the “effect on forskolin‐induced fEPSP amplitude” value ([1]; forskolin + thapsigargin (PDE1 activated via Ca^2+/calmodulin)) was “reduced fEPSPs amplitudes”.
